From PubChem BioAssay
Compounds with a hit are over-represented: about 3.2% of the library has one in this group of screens.
RORa activator – activators of orphan receptor RORA, primary screen, cell-based, luminescence. CHO-K1 Gal4-RORA LBD luciferase reporter; percent increase over mock-subtracted basal signal. activation, % at 10 µM. actives 1.5% (n = 65,000);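 active means activation above the mean of all tested compounds plus 3 SD, cut at about 49% in these data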
SF1 activator – activators of human SF-1, primary screen, cell-based, CHO-K1, Gal4-SF-1 LBD, luciferase luminescence; activation, % at 10 µM; actives 1.9% (n = 65,000); CHO-K1 Gal4-SF-1 LBD luciferase reporter; % increase over DMSO SF-1-specific signal; AID 522, 2006; Steroidogenic factor 1 (Homo sapiens), Q13285;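 active means activation above the mean activation of all tested compounds plus 3 SD, cut at about 50% in these data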
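Material: Transient Gal4-SF-1 LBD reporter, CHO-K1 | Input: 4,000 cells/well | Dosing: One dose, 10 µM compound, 1% DMSO | Incubation: 20 h compound treatment, 37 °C | Detection: SteadyLite luciferase luminescence | Evaluation: Percent activation relative to DMSO median and mock-transfected background | Benchmarks: DMSO-treated SF-1-transfected cells as negative, DMSO-treated mock-transfected cells lacking SF-1 as background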
BAP1 block – inhibitors of BAP1 deubiquitinase, primary screen, biochemical, Ub-AMC fluorescence, kinetic. actives 0.48% (n = 72,000). recombinant BAP1, Ub-AMC hydrolysis fluorescence kinetic; active compounds read low. Ubiquitin carboxyl-terminal hydrolase BAP1 (Homo sapiens), Q92560. activity remaining (% of control), % at 20 µM;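 active means activity remaining at or below 50% of control, provided the compound also passes the data quality filters; inactive means the rest, including low values that fail the filters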
E coli RNAP – E. coli RNAP inhibitors, biochemical | E. coli RNA polymerase, fluorescence transcription assay | DNA-directed RNA polymerase subunit beta (Escherichia coli (strain K12)), P0A8V2 | inhibition, %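 (tested at 10 µM)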 | actives 0.2% (n = 62,000); in the data active means inhibition above about 20%
JNK3 blocker – JNK3 kinase activity inhibitors, primary screen, biochemical, human, purified enzyme; actives 0.61% (n = 60,000); inhibition, % at 8 µM; HTS; Mitogen-activated protein kinase 10 (Homo sapiens), P53779; AID 746, 2007; in the data active means inhibition above about 17%
Target sequence (P53779 whole entry, looked up): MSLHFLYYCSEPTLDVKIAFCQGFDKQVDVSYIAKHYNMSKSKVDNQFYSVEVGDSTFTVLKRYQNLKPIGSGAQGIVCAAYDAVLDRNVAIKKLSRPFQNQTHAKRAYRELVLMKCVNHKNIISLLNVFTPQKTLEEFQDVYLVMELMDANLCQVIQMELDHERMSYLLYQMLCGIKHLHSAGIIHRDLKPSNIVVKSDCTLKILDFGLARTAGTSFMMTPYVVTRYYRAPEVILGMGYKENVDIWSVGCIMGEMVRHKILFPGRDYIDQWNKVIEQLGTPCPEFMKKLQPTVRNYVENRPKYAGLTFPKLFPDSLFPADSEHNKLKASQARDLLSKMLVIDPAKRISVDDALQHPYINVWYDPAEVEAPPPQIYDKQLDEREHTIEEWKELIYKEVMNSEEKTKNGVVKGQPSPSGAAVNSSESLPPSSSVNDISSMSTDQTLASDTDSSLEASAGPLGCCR
BAP1 inh conf – BAP1 deubiquitinase inhibitors, hit retest, confirmation, orthogonal assay, biochemical, Ub-ethyl ester substrate, HPLC readout | shares compounds with BAP1 block | purified BAP1, Ub-ethyl ester hydrolysis; active compounds read low | % of control activity, % at 20 µM | actives 8% (n = 310) | AID 753, 2007;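 active means percent of control activity at or below 60%; inconclusive means HPLC trace unusable from injection failure or solvent front hiding peaks; inactive means the rest, plus ubiquitin peak ratio over a set limit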
Of the large screens only hits and unclear results are named; the others gave an inactive call (follow-up assays come after a bar, where shown).

CCOC(=O)c1ccc(NC(=O)CCc2ccc(CC)o2)cc1	BAP1 block 35.8 | BAP1 inh conf inactive
CCOCCCNc1ccc(-c2ccccc2)nn1	SF1 activator 58
CSc1nc(-c2ccccc2)ccc1C(N)=O	none
O=C(Nc1nc2c(Cl)ccc(Cl)c2s1)c1ccco1	none
CCCC(C(=O)NC1CCCC1)N(CC1CCCO1)C(=O)c1snc(C(N)=O)c1N (stereo not drawn)	none
CCCC(=O)Nc1ccc(NC(=O)c2cccs2)cn1	none (no result: JNK3 blocker)
O=C(Nc1cccc(Cl)c1)c1ccc2c(=O)n3c(nc2c1)CCCCC3	SF1 activator 59
Cc1ccc(-n2nnnc2SCC(=O)Nc2ccc3c(c2)COC3=O)cc1C	BAP1 block 31.5 | BAP1 inh conf inactive
N#Cc1nc(-c2ccco2)oc1NCc1ccco1	none (not shown: BAP1 block)
CCN(CCO)c1ccc(-n2c(N)c(C(=O)OC)c3nc4ccccc4nc32)cc1	none
Cc1ccc2nc(-c3cccc(NC(=O)c4ccc5c(c4)OCCO5)c3)oc2c1	SF1 activator 55
COc1cccc(-c2noc(-c3cccs3)n2)c1	RORa activator 66.5
O=C(CSc1nnnn1Cc1ccccc1)Nc1ccc2c(c1)OCCO2	none (not shown: BAP1 block)
CCOc1cc2[nH]c(=S)n(CCCOC)c(=O)c2cc1OCC	none (no result: JNK3 blocker)
Clc1ccc(-n2ncc3c(N4CCCCCC4)ncnc32)cc1	none
CC(=O)c1cccc(NC(=O)c2cc3ccccn3n2)c1	none
COc1ccc(C)cc1NC(=O)CN1CCN(S(=O)(=O)c2ccc(C(C)C)cc2)CC1	BAP1 block 49 | BAP1 inh conf inactive
COc1ccc(OC)c(C2CC(=O)N3CN(c4cccc(Cl)c4C)CSC3=C2C#N)c1 (stereo not drawn)	BAP1 block 49.2 | BAP1 inh conf inactive
CCOc1ccc(C(=O)O)cc1OC	none (no result: E coli RNAP)
CCC(=O)N(c1ccc(F)cc1)C1C=CS(=O)(=O)C1 (stereo not drawn)	none
Cc1ccc(NC(=O)c2nnn(-c3cc(C)cc(C)c3)c2N)cc1	RORa activator 66.3, SF1 activator 69.6
COc1ccc(OCC(=O)Nc2cccc(-c3nc4ccccc4o3)c2)cc1	RORa activator 57
Oc1ccccc1C1Nc2cccc3cccc(c23)N1	none (not shown: BAP1 block)
O=C(CSc1nc2c(c(=O)[nH]1)CCC2)Nc1cccc(Cl)c1	none
COC(=O)c1cccc2c1-c1ccccc1/C2=N/O	JNK3 blocker 53.5
CN=Cc1sc2ccccc2c1O	none
O=C(Nc1ccc(N2CCN(C(=O)c3ccco3)CC2)c(Cl)c1)c1c(F)c(F)c(F)c(F)c1F	BAP1 block 18 | BAP1 inh conf inconclusive
CC(=O)Nc1cccc(NC(=O)C2CCCN2C(=O)Nc2cccc(F)c2)c1 (stereo not drawn)	none
CC(C)(C)NC(=O)c1cnn2c1NC(c1ccc(F)cc1)CC2C(F)(F)F (stereo not drawn)	none
O=C(NCCC1=CCCCC1)c1ccc2c(=O)n3c(nc2c1)CCCCC3	none
Cc1ccccc1OCc1nnc(SCC(=O)Nc2ccc3c(c2)oc2ccccc23)n1C	BAP1 block 45 | BAP1 inh conf inactive
COc1cc(OC)c(C2C(C#N)=C(N)Oc3cc(C)n(CCCN4CCOCC4)c(=O)c32)cc1OC (stereo not drawn)	none
COc1cccc(-c2nc(-c3ccc(NC(=O)c4cccnc4)cc3)no2)c1	RORa activator 51.3, SF1 activator 54.6
N#Cc1c(/N=C/c2ccco2)oc(-c2ccccc2)c1-c1ccccc1	BAP1 block 48 | BAP1 inh conf inconclusive
S=C1SCN(Cc2ccccn2)CN1Cc1ccco1	none (no result: JNK3 blocker)
O=C1c2ccccc2S(=O)(=O)N1Cc1nc2ccccc2s1	none
COc1cccc(-c2cn3nc(C)c(C)nc3n2)c1	none
C=CCOC(=O)C(C#N)c1nc2ccccc2nc1N1CCN(Cc2ccc3c(c2)OCO3)CC1 (stereo not drawn)	BAP1 block 44 | BAP1 inh conf inactive
COc1ccc(C(=O)Cn2c(N3CCOCC3)nc3c2c(=O)n(C)c(=O)n3C)cc1	none (not shown: BAP1 block)
O=C(c1cccs1)N1CCCc2ccccc21	none
CCOc1cc(C(=O)O)cc(Cl)c1OCC#N	BAP1 block 50 | BAP1 inh conf inactive
COc1cccc(C2CC(c3ccccc3OC)n3nc(N)nc3N2)c1 (stereo not drawn)	none
COc1ccc(C(CNC(=O)COc2ccccc2C#N)N2CCOCC2)cc1 (stereo not drawn)	none
O=c1c2c(nc3n1CCCS3)-c1ccccc1CC21CCCC1	none (no result: RORa activator, SF1 activator, E coli RNAP, JNK3 blocker)
CCOC(=O)C(C(C)=O)c1c(Br)c(O)c(O)c2c(C(=O)c3ccc(C)cc3)coc12 (stereo not drawn)	BAP1 block 37 | BAP1 inh conf inactive
Nc1c(C(=O)NCc2ccco2)nnn1-c1ccccc1	SF1 activator 55
Cc1csc(NC(=O)c2ccoc2C)n1	SF1 activator 56
CC(C)OC(=O)CSc1nnc(-c2ccco2)n1N	none
Cc1ccccc1C(=O)N1CCN(c2ccc(NC(=O)c3ccco3)cc2Cl)CC1	none
CC1=CC(C)(C)Nc2cc(C)c(C)cc21	BAP1 block 48 | BAP1 inh conf 49
CCOC(=O)COc1ccc2c3c(c(=O)oc2c1C)CCC3	none
O=C(NCc1ccco1)c1cc2n(n1)C(C(F)(F)F)CC(c1ccc(Br)cc1)N2 (stereo not drawn)	BAP1 block 34 | BAP1 inh conf inconclusive
Cc1cc2c(C)nc(-c3ccccc3)nc2o1	RORa activator 60.3, SF1 activator 58.0 (not shown: BAP1 block, E coli RNAP)
CCCc1cc(=O)oc2cc(C)cc(OC(=O)c3ccco3)c12	none
Cc1ccccc1N1CCN(Cc2c(C#N)c3ccccc3n2C)CC1	BAP1 block 45 (no result: E coli RNAP) | BAP1 inh conf inactive
O=C(CSc1nnc(COc2ccc3c(c2)CCCC3)o1)Nc1ccc(F)cc1	BAP1 block 42 | BAP1 inh conf inactive
O=C(CN(CCc1ccccc1)C(=O)CN1C(=O)COc2ccccc21)NCc1ccco1	none
